Blank lines part the entries; values can stand above or below the compound they belong to.
Legend:
[1] = molecular target: Mitogen-activated protein kinase kinase kinase 8 (Homo sapiens, UniProt P41279); assay: Inhibition of Tpl2 by ELISA
Blood = assay: Inhibition of LPS-stimulated TNFalpha production in human blood; type: functional
Monocyte = assay: Inhibition of LPS-stimulated TNFalpha production in monocytes; type: functional, Homo sapiens
[2] = molecular target: Epidermal growth factor receptor (Homo sapiens, UniProt P00533)
[3] = Volume of distribution at steady state in Sprague-Dawley rat at 5 mg/kg, iv; type: ADME, organism-based; set-up: dose 5 mg/kg, route intravenous; conditions: in vivo, read-out: Vss
Outline: (§1)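 Female Sprague-Dawley rats were dosed by the iv or oral route. Parameters are reported as means of individual-animal pharmacokinetic values.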

Cytochrome P450 3A4 = Cytochrome P450 3A4 (Homo sapiens, UniProt P08684)
[4] = Half life in Sprague-Dawley rat at 5 mg/kg, iv; type: ADME, organism-based; set-up: dose 5 mg/kg, route intravenous; conditions: in vivo; outline: as §1
Rattus norvegicus = assay: AUC (0 to infinity) in Sprague-Dawley rat at 25 mg/kg, po; type: ADME, organism-based, Plasma; set-up: dose 25 mg/kg, route oral; conditions: in vivo; outline: as §1
[5] = molecular target: Protein kinase C alpha type (Homo sapiens, UniProt P17252); assay: Inhibition of PKCalpha
[6] = molecular target: MAP kinase-activated protein kinase 2 (Homo sapiens, UniProt P49137); assay: Inhibition of MK2
CaM kinase II = CaM kinase II (Homo sapiens, UniProt Q13557+Q13555+Q13554+Q9UQM7)
[7] = molecular target: cAMP-dependent protein kinase (PKA) (Homo sapiens, UniProt P22694+P17612+P22612); assay: Inhibition of PKA; type: protein assay
[8] = molecular target: Mitogen-activated protein kinase 14 (Homo sapiens, UniProt Q16539); assay: Inhibition of p38alpha
physchem = conditions: buffer, pH 7.4
[9] = molecular target: Ribosomal protein S6 kinase beta-1 (Homo sapiens, UniProt P23443); assay: Inhibition of S6K
[10] = Bioavailability in Sprague-Dawley rat at 25 mg/kg, po; type: ADME, organism-based; conditions: in vivo; outline: as §1
[11] = Plasma clearance in Sprague-Dawley rat at 5 mg/kg, iv; type: ADME, organism-based; set-up: dose 5 mg/kg, route intravenous; outline: as §1
[12] = Half life in Sprague-Dawley rat at 25 mg/kg, po; type: ADME, organism-based; set-up: dose 25 mg/kg, route oral; conditions: in vivo; outline: as §1
[13] = Permeability at pH 7.4 by PAMPA method; type: ADME; conditions: read-out: permeability
Outline: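 Passive permeability was measured by high-resolution PAMPA at pH 7.4.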

[14] = molecular target: Proto-oncogene tyrosine-protein kinase Src (Homo sapiens, UniProt P12931); assay: Inhibition of Src
[15] = molecular target: Mitogen-activated protein kinase 8 (Homo sapiens, UniProt P45983); assay: Inhibition of Jnk1
CYP3A4 = CYP3A4 (Homo sapiens, UniProt P08684); assay: Inhibition of CYP3A4 at 3 uM; type: ADME
Sequence of CYP3A4 (P08684 whole entry): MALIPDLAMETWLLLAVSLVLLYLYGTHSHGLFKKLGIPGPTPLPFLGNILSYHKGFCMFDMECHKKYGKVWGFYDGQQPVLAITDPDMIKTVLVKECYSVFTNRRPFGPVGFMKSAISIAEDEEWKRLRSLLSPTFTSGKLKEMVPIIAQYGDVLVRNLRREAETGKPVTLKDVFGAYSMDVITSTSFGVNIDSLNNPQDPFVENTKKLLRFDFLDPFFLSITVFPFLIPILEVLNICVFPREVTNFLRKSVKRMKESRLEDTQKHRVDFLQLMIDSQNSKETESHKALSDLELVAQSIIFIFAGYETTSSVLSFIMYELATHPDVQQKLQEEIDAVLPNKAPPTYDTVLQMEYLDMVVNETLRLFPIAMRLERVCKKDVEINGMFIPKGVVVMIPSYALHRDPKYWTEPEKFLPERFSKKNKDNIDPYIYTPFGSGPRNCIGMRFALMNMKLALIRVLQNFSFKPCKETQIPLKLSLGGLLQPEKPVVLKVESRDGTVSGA

Sequence of Mitogen-activated protein kinase 14 (Q16539 whole entry): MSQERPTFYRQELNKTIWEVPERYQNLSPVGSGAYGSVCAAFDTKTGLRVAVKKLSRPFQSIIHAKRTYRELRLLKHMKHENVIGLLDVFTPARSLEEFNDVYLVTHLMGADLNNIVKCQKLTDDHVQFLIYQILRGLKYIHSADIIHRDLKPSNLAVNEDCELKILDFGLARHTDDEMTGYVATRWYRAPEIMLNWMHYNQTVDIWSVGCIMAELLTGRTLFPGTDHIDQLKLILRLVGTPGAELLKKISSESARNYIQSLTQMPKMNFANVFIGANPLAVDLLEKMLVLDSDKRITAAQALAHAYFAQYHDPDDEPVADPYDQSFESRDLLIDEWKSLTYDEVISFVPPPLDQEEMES
Sequence of MAP kinase-activated protein kinase 2 (P49137 whole entry): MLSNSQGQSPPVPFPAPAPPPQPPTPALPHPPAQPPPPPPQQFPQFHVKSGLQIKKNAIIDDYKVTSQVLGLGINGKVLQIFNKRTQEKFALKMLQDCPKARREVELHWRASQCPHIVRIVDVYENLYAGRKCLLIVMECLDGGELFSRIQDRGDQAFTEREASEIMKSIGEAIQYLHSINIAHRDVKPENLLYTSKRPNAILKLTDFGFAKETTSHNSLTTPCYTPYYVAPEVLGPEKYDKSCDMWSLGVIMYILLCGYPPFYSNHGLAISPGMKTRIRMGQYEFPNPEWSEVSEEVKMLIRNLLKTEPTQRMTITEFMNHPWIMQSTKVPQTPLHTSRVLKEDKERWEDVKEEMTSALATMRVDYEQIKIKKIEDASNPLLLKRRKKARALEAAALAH
Sequence of Proto-oncogene tyrosine-protein kinase Src (P12931 2-536 limits assumed): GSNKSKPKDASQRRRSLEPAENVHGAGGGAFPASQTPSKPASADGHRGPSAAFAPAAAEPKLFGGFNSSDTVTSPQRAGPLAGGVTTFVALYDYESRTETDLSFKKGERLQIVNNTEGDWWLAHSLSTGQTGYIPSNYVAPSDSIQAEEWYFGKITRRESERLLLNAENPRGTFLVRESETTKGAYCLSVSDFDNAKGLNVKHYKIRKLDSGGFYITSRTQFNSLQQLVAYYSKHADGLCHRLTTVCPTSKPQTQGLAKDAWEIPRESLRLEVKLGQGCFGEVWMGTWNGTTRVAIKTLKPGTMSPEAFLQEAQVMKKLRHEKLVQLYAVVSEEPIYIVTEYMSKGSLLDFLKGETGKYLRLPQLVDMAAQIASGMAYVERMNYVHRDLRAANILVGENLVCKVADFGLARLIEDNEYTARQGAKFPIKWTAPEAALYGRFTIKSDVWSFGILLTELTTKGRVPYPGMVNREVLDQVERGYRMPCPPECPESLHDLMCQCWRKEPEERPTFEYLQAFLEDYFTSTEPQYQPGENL
Sequence of Epidermal growth factor receptor (P00533 whole entry): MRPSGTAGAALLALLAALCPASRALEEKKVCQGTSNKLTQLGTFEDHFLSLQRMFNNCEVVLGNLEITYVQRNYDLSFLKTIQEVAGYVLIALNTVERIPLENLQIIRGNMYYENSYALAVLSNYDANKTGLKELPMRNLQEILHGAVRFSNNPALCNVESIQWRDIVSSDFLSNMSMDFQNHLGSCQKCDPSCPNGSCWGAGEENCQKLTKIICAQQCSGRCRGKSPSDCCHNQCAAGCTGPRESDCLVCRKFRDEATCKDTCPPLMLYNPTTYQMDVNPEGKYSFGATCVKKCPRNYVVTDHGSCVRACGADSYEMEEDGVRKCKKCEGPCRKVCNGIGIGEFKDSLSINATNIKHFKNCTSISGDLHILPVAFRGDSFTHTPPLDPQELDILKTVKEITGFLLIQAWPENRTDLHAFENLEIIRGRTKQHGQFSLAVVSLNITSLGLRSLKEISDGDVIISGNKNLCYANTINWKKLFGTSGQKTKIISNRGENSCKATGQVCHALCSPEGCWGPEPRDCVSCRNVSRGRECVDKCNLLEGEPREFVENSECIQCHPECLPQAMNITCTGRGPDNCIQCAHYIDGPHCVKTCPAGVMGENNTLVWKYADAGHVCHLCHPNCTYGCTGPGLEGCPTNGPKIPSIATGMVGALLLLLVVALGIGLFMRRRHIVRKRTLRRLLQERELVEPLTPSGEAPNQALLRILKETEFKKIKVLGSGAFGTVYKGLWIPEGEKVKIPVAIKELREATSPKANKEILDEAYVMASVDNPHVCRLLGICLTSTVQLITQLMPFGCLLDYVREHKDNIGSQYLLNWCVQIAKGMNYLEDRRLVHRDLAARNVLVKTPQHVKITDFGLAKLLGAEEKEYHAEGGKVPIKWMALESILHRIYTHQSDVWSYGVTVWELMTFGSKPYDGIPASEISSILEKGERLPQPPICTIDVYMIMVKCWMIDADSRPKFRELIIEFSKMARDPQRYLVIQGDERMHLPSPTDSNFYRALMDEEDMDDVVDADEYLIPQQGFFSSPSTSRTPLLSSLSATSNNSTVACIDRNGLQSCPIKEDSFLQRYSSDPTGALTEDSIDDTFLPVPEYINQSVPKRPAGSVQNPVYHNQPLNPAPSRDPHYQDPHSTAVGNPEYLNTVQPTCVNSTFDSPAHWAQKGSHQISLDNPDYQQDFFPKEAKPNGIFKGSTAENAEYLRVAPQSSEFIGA
Sequence of Ribosomal protein S6 kinase beta-1 (P23443 whole entry): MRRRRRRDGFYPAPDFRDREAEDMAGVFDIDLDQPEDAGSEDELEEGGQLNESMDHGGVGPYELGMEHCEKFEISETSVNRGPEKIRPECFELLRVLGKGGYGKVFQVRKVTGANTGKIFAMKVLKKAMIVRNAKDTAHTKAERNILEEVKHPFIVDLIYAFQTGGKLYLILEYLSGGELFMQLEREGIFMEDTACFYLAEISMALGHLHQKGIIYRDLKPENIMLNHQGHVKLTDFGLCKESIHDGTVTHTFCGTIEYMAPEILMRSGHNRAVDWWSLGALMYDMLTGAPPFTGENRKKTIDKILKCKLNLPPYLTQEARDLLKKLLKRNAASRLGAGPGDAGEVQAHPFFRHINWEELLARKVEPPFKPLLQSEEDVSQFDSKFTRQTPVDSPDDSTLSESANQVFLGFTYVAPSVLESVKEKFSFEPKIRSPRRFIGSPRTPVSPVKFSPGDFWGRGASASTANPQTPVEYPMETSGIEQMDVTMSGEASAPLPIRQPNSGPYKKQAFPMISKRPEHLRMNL
Sequence of Mitogen-activated protein kinase kinase kinase 8 (P41279 whole entry): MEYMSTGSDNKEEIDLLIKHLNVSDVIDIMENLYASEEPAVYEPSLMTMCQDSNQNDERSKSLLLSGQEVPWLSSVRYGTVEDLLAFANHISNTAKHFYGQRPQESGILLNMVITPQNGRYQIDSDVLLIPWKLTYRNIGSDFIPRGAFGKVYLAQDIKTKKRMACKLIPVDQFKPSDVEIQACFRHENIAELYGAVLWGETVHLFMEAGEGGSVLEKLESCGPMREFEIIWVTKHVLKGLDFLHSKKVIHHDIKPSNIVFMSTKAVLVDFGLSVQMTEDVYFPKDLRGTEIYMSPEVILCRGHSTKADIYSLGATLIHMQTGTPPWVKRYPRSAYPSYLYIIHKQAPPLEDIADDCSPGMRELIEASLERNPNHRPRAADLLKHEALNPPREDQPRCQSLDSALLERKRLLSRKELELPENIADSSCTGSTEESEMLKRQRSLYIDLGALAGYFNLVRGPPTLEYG
Sequence of Cytochrome P450 3A4 (P08684 whole entry): as the sequence (P08684 whole entry) above

Structure (SMILES): N#Cc1cnc2ccc(NCc3c[nH]cn3)cc2c1Nc1ccc(F)c(Cl)c1
Activity (Blood): 3.3 µM
Inhibitory concentration (Monocyte): 600 nM

Structure (SMILES): CN(C)CCCc1[nH]cnc1CNc1cc(Cl)c2ncc(C#N)c(Nc3ccc(F)c(Cl)c3)c2c1
Activity (Blood): 15.2 µM

Structure (SMILES): N#Cc1cnc2c(Cl)cc(NCCc3c[nH]cn3)cc2c1Nc1ccc(F)c(Cl)c1
Activity (Blood): >20 µM

Structure (SMILES): Cn1nccc1CNc1cc(Br)c2ncc(C#N)c(Nc3ccc(F)c(Cl)c3)c2c1
Activity (Blood): >20 µM
Inhibitory concentration (Monocyte): 665 nM

Structure (SMILES): CC(C)c1[nH]cnc1CNc1cc(Br)c2ncc(C#N)c(Nc3ccc(F)c(Cl)c3)c2c1
Activity (Blood): >20 µM
Inhibitory concentration (Monocyte): 2200 nM

Structure (SMILES): CCc1[nH]cnc1CNc1cc(Cl)c2ncc(C#N)c(Nc3ccc(F)c(Cl)c3)c2c1
Activity (Blood): 7.5 µM

Structure (SMILES): CS(=O)(=O)CCn1cnc(CNc2cc(Br)c3ncc(C#N)c(Nc4ccc(F)c(Cl)c4)c3c2)c1
Activity (Blood): >20 µM
Inhibitory concentration (Monocyte): 1000 nM

Second part, led by results:

IC50 [1]: > 5 µM
Structure (SMILES): N#Cc1cnc2c(Br)cc(NC(=O)Cc3cnc[nH]3)cc2c1Nc1ccc(F)c(Cl)c1

IC50 [2]: > 20 µM
Structure (SMILES): CN(C)C(=O)c1cc(NCc2c[nH]cn2)cc2c(Nc3ccc(F)c(Cl)c3)c(C#N)cnc12
Activity (Blood): >10 µM
Inhibitory concentration (Monocyte): >1000 nM

Vd [3]: 1.6 L/kg
IC50 [2]: 2.9 µM
IC50 (Cytochrome P450 3A4): 18 µM
half-life [4]: 0.8 h
AUC/dose (Rattus norvegicus): < 10 ng·kg·h/mg/mL
IC50 [5]: > 40 µM
IC50 [6]: 40.1 µM
IC50 (CaM kinase II): > 40 µM
IC50 [7]: > 40 µM
IC50 [8]: > 40 µM
solubility (physchem): < 10 µg/mL
IC50 [9]: > 40 µM
bioavailability [10]: < 1%
clearance [11]: 38 mL/min/kg
half-life [12]: 4.2 h
Papp [13]: < 5 ×10⁻⁶ cm/s
IC50 [14]: > 40 µM
Structure (SMILES): N#Cc1cnc2c(Cl)cc(NCc3cccc[n+]3[O-])cc2c1Nc1ccc(F)c(Cl)c1
Activity (Blood): 11.4 µM
Inhibitory concentration (Monocyte): 1500 nM

IC50 [2]: 2.08 µM
IC50 [1]: 0.13 µM
Structure (SMILES): COc1cc(NCc2c[nH]cn2)cc2c(Nc3ccc(F)c(Cl)c3)c(C#N)cnc12
Activity (Blood): >10 µM
Inhibitory concentration (Monocyte): 3000 nM

Vd [3]: 12.2 L/kg
IC50 (Cytochrome P450 3A4): 16 µM
half-life [4]: 1.2 h
IC50 [5]: > 40 µM
IC50 [6]: 62.7 µM
IC50 (CaM kinase II): > 40 µM
IC50 [7]: 76.1 µM
IC50 [8]: > 40 µM
solubility (physchem): < 10 µg/mL
IC50 [9]: 18.8 µM
clearance [11]: > 100 mL/min/kg
Papp [13]: < 5 ×10⁻⁶ cm/s
IC50 [14]: > 40 µM
Structure (SMILES): CCCc1[nH]cnc1CNc1cc(Cl)c2ncc(C#N)c(Nc3ccc(F)c(Cl)c3)c2c1
Activity (Blood): 5.6 µM
Inhibitory concentration (Monocyte): 220 nM

IC50 [2]: 0.156 µM
Structure (SMILES): CC(=O)c1cc(NCc2c[nH]cn2)cc2c(Nc3ccc(F)c(Cl)c3)c(C#N)cnc12
Activity (Blood): >10 µM
Inhibitory concentration (Monocyte): 580 nM

IC50 [1]: 0.35 µM
Structure (SMILES): N#Cc1cnc2c(Cl)cc(NCc3cccc(N4CCOCC4)n3)cc2c1Nc1ccc(F)c(Cl)c1

AUC/dose (Rattus norvegicus): < 10 ng·kg·h/mg/mL
IC50 [5]: > 40 µM
IC50 [6]: > 40 µM
IC50 [7]: > 40 µM
IC50 [8]: > 40 µM
IC50 [9]: > 40 µM
IC50 [15]: > 40 µM
half-life [12]: 2.6 h
inhibition at 3 µM (CYP3A4): 66%
IC50 [14]: > 40 µM
Structure (SMILES): CN(C)CCCn1cc(CNc2cc(Br)c3ncc(C#N)c(Nc4ccc(F)c(Cl)c4)c3c2)nn1
Activity (Blood): 3.08 µM
Inhibitory concentration (Monocyte): 221 nM
